Reference: ChEMBL document CHEMBL4043093, “2-Oxo-3, 4-dihydropyrimido[4, 5-d]pyrimidinyl derivatives as new irreversible pan fibroblast growth factor receptor (FGFR) inhibitors” (Eur J Med Chem, 2017)

Legend:
[1] = target: CDK4/Cyclin D3 (Homo sapiens) (UniProt P11802+P30281); experiment: Inhibition of wild-type human full length CDK4/cyclinD3 (M1 to E303 residues) expressed in HEK293 cells assessed as residual activity at 1000 nM after 30 mins by Kinomescan method relative to control; format: cell-based
Outline: (§1)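 Single-point screen at a fixed 1 µM, run within a 456-kinase DiscoveRx KINOMEscan panel. Each kinase's read-out is Percent Control, i.e. signal relative to a control without compound. Hits were scored by a Percent Control < 35 cut-off, and an S(35) selectivity score was calculated across the non-mutant kinases.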

[2] = target: SRSF protein kinase 2 (Homo sapiens) (UniProt P78362); experiment: Inhibition of wild-type human full length SRPK2 (M1 to S686 residues) expressed in Escherichia coli BL21 assessed as residual activity at 1000 nM after 30 mins by Kinomescan method relative to control
[3] = target: Cyclin-dependent kinase 2 (Homo sapiens) (UniProt P24941); experiment: Inhibition of wild-type human full length CDK2 (M1 to L298 residues) expressed in Escherichia coli BL21 assessed as residual activity at 1000 nM after 30 mins by Kinomescan method relative to control; outline: as §1
[4] = target: Misshapen-like kinase 1 (Homo sapiens) (UniProt Q8N4C8); experiment: Inhibition of wild-type human partial length MINK (M1 to K312 residues) expressed in HEK293 cells assessed as residual activity at 1000 nM after 30 mins by Kinomescan method relative to control; format: cell-based
[5] = target: Bone morphogenetic protein receptor type-1B (Homo sapiens) (UniProt O00238); experiment: Inhibition of wild-type human partial length BMPR1B (D178 to L502 residues) expressed in HEK293 cells assessed as residual activity at 1000 nM after 30 mins by Kinomescan method relative to control; format: cell-based
Chain of Bone morphogenetic protein receptor type-1B (Homo sapiens) (O00238 whole entry, the tested form may be a part): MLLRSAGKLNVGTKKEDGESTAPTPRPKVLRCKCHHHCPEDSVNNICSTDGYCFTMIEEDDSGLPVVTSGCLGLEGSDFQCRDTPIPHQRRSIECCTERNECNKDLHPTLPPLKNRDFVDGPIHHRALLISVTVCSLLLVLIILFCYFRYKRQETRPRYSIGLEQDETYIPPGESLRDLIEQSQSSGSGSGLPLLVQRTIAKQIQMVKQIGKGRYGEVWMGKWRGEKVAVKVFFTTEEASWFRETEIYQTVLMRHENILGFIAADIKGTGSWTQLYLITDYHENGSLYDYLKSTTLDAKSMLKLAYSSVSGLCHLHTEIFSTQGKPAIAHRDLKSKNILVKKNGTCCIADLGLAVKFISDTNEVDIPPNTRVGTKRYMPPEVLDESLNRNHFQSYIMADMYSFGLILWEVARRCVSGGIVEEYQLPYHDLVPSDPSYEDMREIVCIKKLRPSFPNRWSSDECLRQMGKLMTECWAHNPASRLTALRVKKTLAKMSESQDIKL

[6] = target: Tyrosine-protein kinase ZAP-70 (Homo sapiens) (UniProt P43403); experiment: Inhibition of wild-type human partial length ZAP70 (D20 to G299 residues) expressed in HEK293 cells assessed as residual activity at 1000 nM after 30 mins by Kinomescan method relative to control; format: cell-based
Chain of Tyrosine-protein kinase ZAP-70 (Homo sapiens) (P43403 whole entry, the tested form may be a part): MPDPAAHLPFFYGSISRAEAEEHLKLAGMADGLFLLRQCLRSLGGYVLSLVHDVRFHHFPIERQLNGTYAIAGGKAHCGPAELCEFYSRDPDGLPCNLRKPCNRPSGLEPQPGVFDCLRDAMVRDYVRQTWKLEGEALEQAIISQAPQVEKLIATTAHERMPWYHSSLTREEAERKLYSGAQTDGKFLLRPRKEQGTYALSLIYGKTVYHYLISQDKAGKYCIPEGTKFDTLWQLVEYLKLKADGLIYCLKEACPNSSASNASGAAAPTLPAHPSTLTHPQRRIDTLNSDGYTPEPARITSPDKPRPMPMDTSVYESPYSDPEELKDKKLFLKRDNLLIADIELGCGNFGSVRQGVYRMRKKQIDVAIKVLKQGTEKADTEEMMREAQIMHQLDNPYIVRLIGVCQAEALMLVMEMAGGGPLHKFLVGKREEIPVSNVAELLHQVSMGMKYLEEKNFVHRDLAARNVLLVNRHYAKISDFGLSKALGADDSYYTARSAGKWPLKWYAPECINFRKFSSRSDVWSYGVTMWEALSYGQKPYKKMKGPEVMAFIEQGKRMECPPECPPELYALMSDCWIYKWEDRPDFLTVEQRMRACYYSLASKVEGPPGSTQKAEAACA

[7] = target: Receptor tyrosine-protein kinase erbB-3 (Homo sapiens) (UniProt P21860); experiment: Inhibition of wild-type human partial length ERBB3 (G684 to A987 residues) expressed in HEK293 cells assessed as residual activity at 1000 nM after 30 mins by Kinomescan method relative to control; format: cell-based
[8] = target: Serine/threonine-protein kinase N2 (Homo sapiens) (UniProt Q16513); experiment: Inhibition of wild-type human partial length PKN2 (E634 to C984 residues) expressed in Escherichia coli BL21 assessed as residual activity at 1000 nM after 30 mins by Kinomescan method relative to control
[9] = target: Serine/threonine-protein kinase 32A (Homo sapiens) (UniProt Q8WU08); experiment: Inhibition of wild-type human full length YANK1 (M1 to L396 residues) expressed in HEK293 cells assessed as residual activity at 1000 nM after 30 mins by Kinomescan method relative to control; format: cell-based
Chain of Serine/threonine-protein kinase 32A (Homo sapiens) (Q8WU08 whole entry, the tested form may be a part, canonical isoform): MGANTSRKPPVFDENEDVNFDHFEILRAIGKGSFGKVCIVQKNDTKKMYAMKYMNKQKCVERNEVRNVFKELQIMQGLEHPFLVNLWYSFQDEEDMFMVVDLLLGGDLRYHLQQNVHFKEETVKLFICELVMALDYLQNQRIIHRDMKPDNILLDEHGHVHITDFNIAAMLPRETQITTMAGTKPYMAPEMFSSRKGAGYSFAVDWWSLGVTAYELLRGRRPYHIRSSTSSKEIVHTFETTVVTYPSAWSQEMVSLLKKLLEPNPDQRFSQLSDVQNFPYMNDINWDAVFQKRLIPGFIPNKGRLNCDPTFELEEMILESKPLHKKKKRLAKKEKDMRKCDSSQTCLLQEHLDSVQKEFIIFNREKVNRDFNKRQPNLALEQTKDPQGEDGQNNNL

[10] = target: Casein kinase I isoform gamma-2 (Homo sapiens) (UniProt P78368); experiment: Inhibition of wild-type human full length CSNK1G2 (M1 to K415 residues) expressed in Escherichia coli BL21 assessed as residual activity at 1000 nM after 30 mins by Kinomescan method relative to control; outline: as §1
Chain of Casein kinase I isoform gamma-2 (Homo sapiens) (P78368 whole entry, looked up, the tested form may be a part, canonical isoform): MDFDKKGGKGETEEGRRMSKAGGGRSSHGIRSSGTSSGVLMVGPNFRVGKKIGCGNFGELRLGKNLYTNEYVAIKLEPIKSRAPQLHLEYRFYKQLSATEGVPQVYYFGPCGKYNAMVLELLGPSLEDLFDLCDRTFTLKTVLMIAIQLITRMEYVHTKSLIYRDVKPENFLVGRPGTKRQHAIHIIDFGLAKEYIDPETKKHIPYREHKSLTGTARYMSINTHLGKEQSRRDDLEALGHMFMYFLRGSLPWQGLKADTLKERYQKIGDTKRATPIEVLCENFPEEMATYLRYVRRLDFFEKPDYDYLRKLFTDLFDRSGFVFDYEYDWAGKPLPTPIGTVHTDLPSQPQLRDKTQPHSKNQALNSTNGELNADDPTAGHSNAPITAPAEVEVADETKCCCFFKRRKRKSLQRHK

[11] = target: Serine/threonine-protein kinase ULK1 (Homo sapiens) (UniProt O75385); experiment: Inhibition of wild-type human partial length ULK1 (M1 to T309 residues) expressed in HEK293 cells assessed as residual activity at 1000 nM after 30 mins by Kinomescan method relative to control; format: cell-based
[12] = target: Macrophage colony-stimulating factor 1 receptor (Homo sapiens) (UniProt P07333); experiment: Inhibition of wild-type human partial length CSF1R (I564 to S939 residues) expressed in Escherichia coli BL21 assessed as residual activity at 1000 nM after 30 mins by Kinomescan method relative to control
[13] = target: Mitogen-activated protein kinase 14 (Homo sapiens) (UniProt Q16539); experiment: Inhibition of wild-type human full length p38-alpha (M1 to S360 residues) expressed in Escherichia coli BL21 assessed as residual activity at 1000 nM after 30 mins by Kinomescan method relative to control
Chain of Mitogen-activated protein kinase 14 (Homo sapiens) (Q16539 whole entry, the tested form may be a part): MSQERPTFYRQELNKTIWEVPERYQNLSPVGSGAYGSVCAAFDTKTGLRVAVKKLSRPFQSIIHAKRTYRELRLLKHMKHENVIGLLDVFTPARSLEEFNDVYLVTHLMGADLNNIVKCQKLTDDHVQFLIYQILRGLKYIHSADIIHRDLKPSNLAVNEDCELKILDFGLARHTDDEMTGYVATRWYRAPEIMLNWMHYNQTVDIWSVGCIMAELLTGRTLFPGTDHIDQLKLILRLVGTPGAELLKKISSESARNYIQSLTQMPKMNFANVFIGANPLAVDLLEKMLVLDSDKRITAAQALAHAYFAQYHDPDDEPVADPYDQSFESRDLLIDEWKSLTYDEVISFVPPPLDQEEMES

[14] = target: Interleukin-1 receptor-associated kinase 4 (Homo sapiens) (UniProt Q9NWZ3); experiment: Inhibition of wild-type human partial length IRAK4 (M1 to S460 residues) expressed in HEK293 cells assessed as residual activity at 1000 nM after 30 mins by Kinomescan method relative to control; format: cell-based
[15] = target: Aurora kinase C (Homo sapiens) (UniProt Q9UQB9); experiment: Inhibition of wild-type human full length AURKC (M1 to S275 residues) expressed in Escherichia coli BL21 assessed as residual activity at 1000 nM after 30 mins by Kinomescan method relative to control; outline: as §1
Chain of Aurora kinase C (Homo sapiens) (Q9UQB9 whole entry, the tested form may be a part): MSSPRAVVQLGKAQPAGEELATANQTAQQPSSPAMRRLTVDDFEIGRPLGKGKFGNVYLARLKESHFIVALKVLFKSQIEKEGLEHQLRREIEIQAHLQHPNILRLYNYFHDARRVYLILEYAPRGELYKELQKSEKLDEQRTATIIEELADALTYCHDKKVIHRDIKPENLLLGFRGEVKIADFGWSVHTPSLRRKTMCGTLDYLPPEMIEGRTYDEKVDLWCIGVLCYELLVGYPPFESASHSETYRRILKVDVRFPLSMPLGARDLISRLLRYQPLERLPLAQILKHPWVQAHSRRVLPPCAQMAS

[16] = target: Calcium/calmodulin-dependent protein kinase type II subunit delta (Homo sapiens) (UniProt Q13557); experiment: Inhibition of wild-type human partial length CAMK2D (M1 to E329 residues) expressed in Escherichia coli BL21 assessed as residual activity at 1000 nM after 30 mins by Kinomescan method relative to control
Chain of Calcium/calmodulin-dependent protein kinase type II subunit delta (Homo sapiens) (Q13557 whole entry, the tested form may be a part): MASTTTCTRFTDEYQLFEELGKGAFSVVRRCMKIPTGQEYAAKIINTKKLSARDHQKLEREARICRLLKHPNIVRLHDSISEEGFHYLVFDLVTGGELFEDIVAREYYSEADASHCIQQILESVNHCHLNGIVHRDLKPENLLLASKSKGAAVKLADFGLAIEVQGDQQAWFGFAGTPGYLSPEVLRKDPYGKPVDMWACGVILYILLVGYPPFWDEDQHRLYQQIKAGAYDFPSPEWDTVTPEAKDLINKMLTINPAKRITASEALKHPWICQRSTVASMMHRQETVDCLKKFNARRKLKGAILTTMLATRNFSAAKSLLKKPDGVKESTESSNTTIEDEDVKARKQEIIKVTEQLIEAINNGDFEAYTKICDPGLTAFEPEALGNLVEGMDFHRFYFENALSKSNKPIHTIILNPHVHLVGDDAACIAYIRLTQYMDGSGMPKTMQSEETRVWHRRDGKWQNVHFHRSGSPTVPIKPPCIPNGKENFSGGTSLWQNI

Homo sapiens = species: Homo sapiens; experiment: Inhibition of human partial length FLT3 ITD/F691L double mutant expressed in Escherichia coli BL21 assessed as residual activity at 1000 nM after 30 mins by Kinomescan method relative to control
Outline: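 KINOMEscan binding panel of 456 kinases, with the test compound at a single concentration of 1 µM. Read-out is Percent Control.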

[17] = target: Tyrosine-protein kinase Fyn (Homo sapiens) (UniProt P06241); experiment: Inhibition of wild-type human partial length FYN (T243 to L534 residues) expressed in Escherichia coli BL21 assessed as residual activity at 1000 nM after 30 mins by Kinomescan method relative to control
Chain of Tyrosine-protein kinase Fyn (Homo sapiens) (P06241 2-537 limits assumed): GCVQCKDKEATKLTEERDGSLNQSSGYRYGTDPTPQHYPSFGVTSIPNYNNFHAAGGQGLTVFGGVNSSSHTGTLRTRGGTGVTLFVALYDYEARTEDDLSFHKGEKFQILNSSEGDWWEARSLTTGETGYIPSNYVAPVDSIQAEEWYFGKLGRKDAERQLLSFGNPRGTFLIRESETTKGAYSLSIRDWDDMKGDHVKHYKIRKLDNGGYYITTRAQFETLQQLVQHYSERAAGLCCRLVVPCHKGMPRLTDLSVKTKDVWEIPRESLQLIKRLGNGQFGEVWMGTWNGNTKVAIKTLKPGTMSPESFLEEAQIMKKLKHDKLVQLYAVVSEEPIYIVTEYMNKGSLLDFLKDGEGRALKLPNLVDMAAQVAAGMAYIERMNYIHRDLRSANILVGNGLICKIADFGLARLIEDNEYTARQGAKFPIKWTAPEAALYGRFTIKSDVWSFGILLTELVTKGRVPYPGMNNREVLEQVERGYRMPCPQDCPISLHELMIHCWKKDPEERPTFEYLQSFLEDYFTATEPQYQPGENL

[18] = target: Dual specificity protein kinase CLK4 (Homo sapiens) (UniProt Q9HAZ1); experiment: Inhibition of wild-type human partial length CLK4 (R135 to K481 residues) expressed in Escherichia coli BL21 assessed as residual activity at 1000 nM after 30 mins by Kinomescan method relative to control
Chain of Dual specificity protein kinase CLK4 (Homo sapiens) (Q9HAZ1 whole entry, looked up, the tested form may be a part): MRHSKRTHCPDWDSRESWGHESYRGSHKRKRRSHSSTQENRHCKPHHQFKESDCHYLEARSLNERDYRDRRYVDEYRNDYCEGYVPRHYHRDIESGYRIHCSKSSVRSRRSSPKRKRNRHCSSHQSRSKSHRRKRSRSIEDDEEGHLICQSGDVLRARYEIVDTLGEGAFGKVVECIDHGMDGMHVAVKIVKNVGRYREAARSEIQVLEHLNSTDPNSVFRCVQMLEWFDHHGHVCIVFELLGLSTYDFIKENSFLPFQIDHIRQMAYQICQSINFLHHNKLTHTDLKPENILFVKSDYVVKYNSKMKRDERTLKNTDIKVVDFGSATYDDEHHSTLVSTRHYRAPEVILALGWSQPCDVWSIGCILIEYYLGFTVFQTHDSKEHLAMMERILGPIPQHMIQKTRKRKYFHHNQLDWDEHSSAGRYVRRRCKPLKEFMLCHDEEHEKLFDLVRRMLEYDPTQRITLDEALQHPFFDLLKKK

[19] = target: Insulin receptor-related protein (Homo sapiens) (UniProt P14616); experiment: Inhibition of wild-type human partial length INSRR (R950 to E1278 residues) expressed in Escherichia coli BL21 assessed as residual activity at 1000 nM after 30 mins by Kinomescan method relative to control
[20] = target: Calcium/calmodulin-dependent protein kinase type IV (Homo sapiens) (UniProt Q16566); experiment: Inhibition of wild-type human partial length CAMK4 (A22 to A322 residues) expressed in Escherichia coli BL21 assessed as residual activity at 1000 nM after 30 mins by Kinomescan method relative to control
Chain of Calcium/calmodulin-dependent protein kinase type IV (Homo sapiens) (Q16566 whole entry, the tested form may be a part): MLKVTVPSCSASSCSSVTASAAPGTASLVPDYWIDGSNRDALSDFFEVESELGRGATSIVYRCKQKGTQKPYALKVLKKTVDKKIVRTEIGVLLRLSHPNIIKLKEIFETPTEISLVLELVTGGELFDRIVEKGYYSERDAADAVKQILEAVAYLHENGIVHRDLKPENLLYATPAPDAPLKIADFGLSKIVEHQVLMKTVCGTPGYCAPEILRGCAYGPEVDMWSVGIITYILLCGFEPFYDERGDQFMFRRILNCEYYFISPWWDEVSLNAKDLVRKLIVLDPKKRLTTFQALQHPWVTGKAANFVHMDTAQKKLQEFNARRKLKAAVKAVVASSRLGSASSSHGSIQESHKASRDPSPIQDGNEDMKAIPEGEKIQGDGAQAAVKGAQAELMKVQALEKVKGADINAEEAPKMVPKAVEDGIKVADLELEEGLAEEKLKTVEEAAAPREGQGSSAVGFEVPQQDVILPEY

[21] = target: Cyclin-dependent kinase 9 (Homo sapiens) (UniProt P50750); experiment: Inhibition of wild-type human full length CDK9 (M1 to F372 residues) expressed in Escherichia coli BL21 assessed as residual activity at 1000 nM after 30 mins by Kinomescan method relative to control; outline: as §1
Chain of Cyclin-dependent kinase 9 (Homo sapiens) (P50750 whole entry, the tested form may be a part): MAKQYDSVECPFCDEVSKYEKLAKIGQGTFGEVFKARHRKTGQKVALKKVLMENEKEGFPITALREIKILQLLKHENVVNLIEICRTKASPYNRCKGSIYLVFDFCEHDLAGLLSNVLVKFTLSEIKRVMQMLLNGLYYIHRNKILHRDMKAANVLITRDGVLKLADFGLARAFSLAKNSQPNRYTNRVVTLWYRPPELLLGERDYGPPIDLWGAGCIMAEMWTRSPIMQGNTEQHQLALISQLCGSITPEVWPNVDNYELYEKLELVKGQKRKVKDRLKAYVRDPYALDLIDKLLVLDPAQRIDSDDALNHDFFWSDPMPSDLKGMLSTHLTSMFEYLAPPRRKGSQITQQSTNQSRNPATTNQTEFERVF

Compound: COc1cc(OC)c(Cl)c(N2Cc3cnc(Nc4ccc(F)cc4)nc3N(C3CCN(C(=O)/C=C/CN(C)C)CC3)C2=O)c1Cl
- Activity [1]: 100%
- Activity [2]: 91%
- Activity [3]: 100%
- Activity [4]: 93%
- Activity [5]: 97%
- Activity [6]: 85%
- Activity [7]: 100%
- Activity [8]: 91%
- Activity [9]: 100%
- Activity [10]: 100%
- Activity [11]: 89%
- Activity [12]: 0.4%
- Activity [13]: 98%
- Activity [14]: 100%
- Activity [15]: 100%
- Activity [16]: 100%
- Activity (Homo sapiens): 90%
- Activity [17]: 19%
- Activity [18]: 93%
- Activity [19]: 52%
- Activity [20]: 96%
- Activity [21]: 97%
